ChEMBL document CHEMBL4477209, “Indole-2-carboxamide-based MmpL3 Inhibitors Show Exceptional Antitubercular Activity in an Animal Model of Tuberculosis Infection” (J Med Chem, 2016)
Calls of active or inactive are those of the source. No cut-off for these calls is given here.

Assays:
[1] = test system: Mycobacterium tuberculosis; assay: Antimycobacterial activity against Mycobacterium tuberculosis H37Rv infected in BALB/c mouse model assessed as reduction in CFU counts in lung at 100 mg/kg administered daily via oral gavage for 5 days per week measured after 14 days post dosage relative to control; assay type: functional
Summary of the method: (§1)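 Female BALB/c mice, 4-6 weeks old, aerosol-infected with H37Rv (about 10^3 CFU); five mice taken on day 1 for lung implantation CFU. From day 1, 12.5, 25, 50 or 100 mg/kg in 0.5% carboxymethylcellulose by daily oral gavage, 5 days/week. Ethambutol 100 mg/kg as positive control, untreated infected mice as negative, 5 mice per group. Lung homogenates plated on 7H11 selective agar on days 14 and 28.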

[2] = Cmax in BALB/c mouse lung at 100 mg/kg administered via oral gavage after 0.25 to 24 hrs by LC-MS analysis; assay type: ADME, organism-based; parameters: dose 100 mg/kg, route oral
Summary of the method: (§2)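 Female BALB/c mice (20 g), single oral gavage dose of 100 mg/kg. Cardiac blood and lungs taken at 0, 0.25, 0.5, 1, 2, 4, 8 and 24 h (n = 3 per time point). Plasma separated by centrifugation; lungs bead-beaten in water and supernatant recovered. Drug quantified by LC-MS/MS against an indole-2-carboxamide internal standard. Parameters derived by noncompartmental analysis.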

[3] = Stability in dog hepatocytes assessed as compound remaining at 1 uM after 2 hrs; assay type: ADME, cell-based, Canis lupus familiaris, Hepatocyte; details: read-out: Stability
Summary of the method: (§3)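 Hepatocytes from human, mouse, rat or dog incubated with 1 μM starting concentration for 2 h; percent of parent compound remaining.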

[4] = Stability in mouse hepatocytes assessed as compound remaining at 1 uM after 2 hrs; assay type: ADME, cell-based, Hepatocyte; details: read-out: Stability; summary of the method: as §3
[5] = test system: Mycobacterium tuberculosis; assay: Antimycobacterial activity against Mycobacterium tuberculosis H37Rv infected in BALB/c mouse model assessed as reduction in CFU counts in lungs administered daily via oral gavage for 5 days per week measured after 14 to 28 days post dosage relative to control; assay type: functional, organism-based; summary of the method: as §1
[6] = Mutagenicity in Salmonella typhimurium TA98 assessed as increase in ratio of revertant colonies at 500 microg/plate in presence of S9 liver fraction relative to control; assay type: toxicity, subcellular; details: salmonella enterica subsp. enterica serovar typhimurium
Summary of the method: (§4)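 Bacterial reverse mutation test in S. typhimurium TA98 with S9 liver fraction, at 500 and 5000 μg/plate. Revertant colony count expressed as a ratio to the DMSO solvent control; 2-aminoanthracene as positive control.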

[7] = Permeability across basolateral to apical side in human Caco2 cells; assay type: ADME, cell-based; details: Caco-2, read-out: permeability
[8] = biological target: T1, Nuclear receptor subfamily 1 group I member 3 (Homo sapiens, UniProt Q14994); assay: Transactivation of CAR (unknown origin) assessed as upregulation of CYP2B6 at 0.1 to 1 microg/ml; assay type: ADME
T1 sequence (Q14994 whole entry): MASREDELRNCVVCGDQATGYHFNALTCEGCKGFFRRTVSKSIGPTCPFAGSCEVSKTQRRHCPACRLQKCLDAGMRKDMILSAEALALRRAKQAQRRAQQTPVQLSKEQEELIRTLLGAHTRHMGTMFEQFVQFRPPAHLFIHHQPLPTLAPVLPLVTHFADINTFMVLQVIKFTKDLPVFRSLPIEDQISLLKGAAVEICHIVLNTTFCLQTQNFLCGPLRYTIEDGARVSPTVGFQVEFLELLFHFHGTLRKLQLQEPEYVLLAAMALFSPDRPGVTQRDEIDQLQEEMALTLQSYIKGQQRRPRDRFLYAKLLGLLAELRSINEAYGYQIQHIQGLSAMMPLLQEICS
Summary of the method: (§5)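 Nuclear receptor reporter-gene induction assay, with reporters coupled to PXR, CAR or AhR. Compound was tested at 0.1–1, 3 and 8 μg/mL. Positive controls were rifampin for PXR, CITCO for CAR and 3-methylcholanthrene for AhR.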

[9] = test system: Mycobacterium tuberculosis; assay: Antimycobacterial activity against Mycobacterium tuberculosis H37Rv infected in BALB/c mouse model assessed as bacterial growth inhibition in lungs at 100 mg/kg administered daily via oral gavage for 5 days per week measured after 28 days post dosage co-treated with 10 mg/kg of rifampin by Bliss synergy model based analysis; assay type: functional, organism-based
Summary of the method: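 Female BALB/c mice, 4-6 weeks old, aerosol-infected with H37Rv, day 1 implantation 3.4-log CFU per lung. Treatment from day 14: 100 mg/kg plus rifampin 10 mg/kg by oral gavage, doses at least 1 h apart, daily 5 days/week. Single-drug arms and untreated infected controls included, four mice per group. Lung CFU counted at day 28 of treatment on 7H11 selective agar.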

[10] = Mutagenicity in Salmonella typhimurium TA1537; assay type: toxicity; details: salmonella enterica subsp. enterica serovar typhimurium
[11] = AUMClast in BALB/c mouse plasma at 100 mg/kg administered via oral gavage after 0.25 to 24 hrs by LC-MS analysis; assay type: ADME, organism-based; details: in vivo; summary of the method: as §2
[12] = test system: Mycobacterium tuberculosis; assay: Antimycobacterial activity against Mycobacterium tuberculosis H37Rv assessed as growth inhibition at 0.0313 times MIC after 7 to 14 days in presence of 0.5 times MIC of rifampin by alamar blue assay based by Bliss synergy model analysis; assay type: functional
Summary of the method: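 Checkerboard of 2-fold dilutions, 4.0 to 0.0313 × MIC of each drug combined with rifampin. M. tuberculosis H37Rv at 1 × 10^4 CFU per well in 200 μL. Single-drug, blank and full-growth controls included. alamarBlue read-out, percent inhibition calculated. Bliss independence applied to wells below 1 × MIC; Δfaxy > 0 taken as synergy, < 0 as antagonism.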

[13] = Stability in human hepatocytes assessed as compound remaining at 1 uM after 2 hrs; assay type: ADME, cell-based, Hepatocyte; details: read-out: Stability; summary of the method: as §3
[14] = biological target: T2, Nuclear receptor subfamily 1 group I member 2 (Homo sapiens, UniProt O75469); assay: Transactivation of PXR (unknown origin) assessed as upregulation of CYP3A4 at 0.1 to 1 microg/ml; assay type: ADME; summary of the method: as §5
T2 sequence (O75469 whole entry): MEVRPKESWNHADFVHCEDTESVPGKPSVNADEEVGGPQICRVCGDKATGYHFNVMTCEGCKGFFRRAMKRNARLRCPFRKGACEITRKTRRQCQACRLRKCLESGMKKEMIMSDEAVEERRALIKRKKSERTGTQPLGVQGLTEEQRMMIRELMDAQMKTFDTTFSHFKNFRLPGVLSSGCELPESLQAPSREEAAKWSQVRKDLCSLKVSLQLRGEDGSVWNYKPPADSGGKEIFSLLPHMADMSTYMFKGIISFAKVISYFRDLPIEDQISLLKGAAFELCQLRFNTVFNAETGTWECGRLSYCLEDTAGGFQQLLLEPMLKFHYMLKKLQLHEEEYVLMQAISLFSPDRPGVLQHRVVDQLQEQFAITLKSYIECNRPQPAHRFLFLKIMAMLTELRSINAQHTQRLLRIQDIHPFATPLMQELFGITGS

[15] = biological target: T1, Nuclear receptor subfamily 1 group I member 3; assay: Transactivation of CAR (unknown origin) assessed as upregulation of CYP2B6 at 3 to 8 microg/ml; assay type: ADME; summary of the method: as §5
[16] = Stability in rat hepatocytes assessed as compound remaining at 1 uM after 2 hrs; assay type: ADME, cell-based, Hepatocyte; details: read-out: Stability; summary of the method: as §3
[17] = test system: Mycobacterium tuberculosis; assay: Antimycobacterial activity against Mycobacterium tuberculosis H37Rv infected in BALB/c mouse model assessed as protection against mouse mortality at 12.5 to 100 mg/kg administered daily via oral gavage for 5 days per week measured after 14 to 28 days post dosage; assay type: functional, organism-based
[18] = Mutagenicity in Salmonella typhimurium TA98 assessed as increase in ratio of revertant colonies at 5000 microg/plate in presence of S9 liver fraction relative to control; assay type: toxicity, subcellular; details: salmonella enterica subsp. enterica serovar typhimurium; summary of the method: as §4

C[C@@H]1[C@H]2C[C@@H](C[C@H]1NC(=O)c1cc3c(F)cc(F)cc3[nH]1)C2(C)C
Activity [1]: 1.71 log10CFU | Cmax [2]: 3500 ng/g | remaining at 2 h, 1 µM [3]: 18% | remaining at 2 h, 1 µM [4]: 15% | Activity [5]: Dose-dependent effect | fold change (FC) [6]: 2.5 | Papp B→A [7]: 0.25 ×10⁻⁶ cm/s | Activity [8]: Not Active | Activity [9]: Active | Activity [10]: Non-Toxic | AUMClast [11]: 137 hr.hr.ug/ml | growth inhibition (GI) [12]: 90.5% | remaining at 2 h, 1 µM [13]: 52% | Activity [14]: Not Active | Activity [15]: Active | remaining at 2 h, 1 µM [16]: 0.7% | Activity [17]: Active | fold change (FC) [18]: 2
